Converted amounts (≈) assume the structure as drawn. The source made the active and inactive calls. The calls are words filed in the database; no cut-off is given here.
What was measured:
MCF7 = experiment: Cytotoxicity against human MCF7 cells by SRB assay; format: functional, cell-based
[1] = system: Radical scavenging activity; experiment: Antioxidant activity assessed as DPPH free radical scavenging activity at 50 ug after 30 mins by spectrophotometry; format: functional
In short: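 Each sample (50 μg) dissolved in 1 ml DMSO; 250 μl added to 1 ml DPPH in DMSO (6 mg/50 ml), brought to 3 ml with DMSO. DMSO served as control. Vortexed, kept 30 min in the dark at room temperature, and absorbance read at 517 nm. Scavenging % = [1 − (A sample/A control)] × 100.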

[2] = system: Radical scavenging activity; experiment: Antioxidant activity assessed as DPPH free radical scavenging activity after 30 mins by spectrophotometry; format: functional
In short: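 EC50, the amount giving half-maximal scavenging, was taken from serial dilutions (5–50 μg/ml) in DMSO run against DPPH in DMSO (6 mg/50 ml stock) to a 3 ml total. Incubated 30 min in the dark at room temperature, with a DMSO control and A517 read-out. Scavenging % = [1 − (A sample/A control)] × 100.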

HepG2 = experiment: Cytotoxicity against human HepG2 cells by SRB assay; format: functional, cell-based
Bacillus = experiment: Antimicrobial activity against Bacillus assessed as diameter of inhibition zone at 10 mg/ml after 24 hrs by cut-plug method; format: functional
In short: (§1)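 Bacteria were maintained on nutrient agar and fungi on Sabouraud agar slopes. Testing used the cut-plug technique on nutrient agar, incubated at 30°C for 24 h, and inhibition zone diameters were measured in mm.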

Fusarium oxysporum = experiment: Antifungal activity against Fusarium oxysporum assessed as diameter of inhibition zone at 10 mg/ml after 24 hrs by cut-plug method; format: functional; in short: as §1
Serratia = experiment: Antimicrobial activity against Serratia assessed as diameter of inhibition zone at 10 mg/ml after 24 hrs by cut-plug method; format: functional; conditions: read-out: DIZ; in short: as §1
Penicillium expansum = experiment: Antifungal activity against Penicillium expansum assessed as diameter of inhibition zone at 10 mg/ml after 24 hrs by cut-plug method; format: functional; conditions: for zone of inhibition at 10000 µg/mL: read-out: DIZ; in short: as §1
Enterobacter cloacae = experiment: Antimicrobial activity against Enterobacter cloaca assessed as diameter of inhibition zone at 10 mg/ml after 24 hrs by cut-plug method; format: functional; conditions: read-out: DIZ; in short: as §1
Escherichia coli = experiment: Antimicrobial activity against Escherichia coli assessed as diameter of inhibition zone at 10 mg/ml after 24 hrs by cut-plug method; format: functional; conditions: read-out: DIZ; in short: as §1

SMILES | IC50 (MCF7) | Activity [1] | EC50 [2] | IC50 (HepG2) | diameter of the inhibition zone (DIZ) (Bacillus) | diameter of the inhibition zone (DIZ) (Fusarium oxysporum) | zone of inhibition at 10000 µg/mL (Serratia) | diameter of the inhibition zone (DIZ) (Penicillium expansum) | zone of inhibition at 10000 µg/mL (Enterobacter cloacae) | zone of inhibition at 10000 µg/mL (Escherichia coli) | zone of inhibition at 10000 µg/mL (Bacillus; read-out: DIZ) | zone of inhibition at 10000 µg/mL (Fusarium oxysporum; read-out: DIZ) | zone of inhibition at 10000 µg/mL (Penicillium expansum)
N#Cc1cc2c(-c3cccnc3)nn(-c3ccccc3)c2[nH]c1=O | 3 µg/mL (≈ 9.57 µM) | 1.14% | > 100 µg/mL | 3.3 µg/mL (≈ 10.5 µM) |  |  |  |  |  |  |  |  | 
CCOC(=O)c1cc2c(-c3cccnc3)nn(-c3ccccc3)c2nc1-c1cccnc1 | 6.9 µg/mL (≈ 16.4 µM) | inactive |  | 3.75 µg/mL (≈ 8.9 µM) |  |  |  |  |  |  |  |  | 
COc1cccc2c1C(=O)c1c(O)c3c(c(O)c1C2=O)C[C@@](O)(C(=O)CO)C[C@@H]3O[C@H]1C[C@H](N)[C@H](O)[C@H](C)O1 [DOXORUBICIN] |  |  |  | 3.1 µg/mL (≈ 5.7 µM) |  |  |  |  |  |  |  |  | 
O=C(c1ccc(Cl)cc1)c1cc2c(-c3cccnc3)nn(-c3ccccc3)c2[nH]c1=O | 6.45 µg/mL (≈ 15.1 µM) | 63.6% | 8.97 µg/mL (≈ 21 µM) | 9 µg/mL (≈ 21.1 µM) | inactive | inactive | 17 mm | inactive | 19 mm | 19 mm |  |  | 
O=C(N[C@H](CO)[C@H](O)c1ccc([N+](=O)[O-])cc1)C(Cl)Cl [CHLORAMPHENICOL] |  |  |  |  |  |  | 25.8 mm |  | 17 mm | 18 mm | 21 mm | 12 mm | 10 mm
c1ccc(-c2cc3ncc4c(-c5cccnc5)nn(-c5ccccc5)c4n3n2)cc1 | 15.9 µg/mL (≈ 40.9 µM) | 9.47% | > 100 µg/mL | 17.3 µg/mL (≈ 44.5 µM) |  |  |  |  |  |  |  |  | 
O=C1O[C@H]([C@@H](O)CO)C(O)=C1O [ASCORBIC ACID] |  | 82.8% | 3.22 µg/mL (≈ 18.3 µM) |  |  |  |  |  |  |  |  |  | 
O=C(c1ccc(F)cc1)c1cc2c(-c3cccnc3)nn(-c3ccccc3)c2[nH]c1=O | 8.7 µg/mL (≈ 21.2 µM) | 72.3% | 4.21 µg/mL (≈ 10.3 µM) | 7.8 µg/mL (≈ 19 µM) | inactive | inactive | 17.5 mm | inactive | 21 mm | 15 mm |  |  | 
N#Cc1cc2c(-c3cccnc3)nn(-c3ccccc3)c2[nH]c1=S | 2.7 µg/mL (≈ 8.2 µM) | 17% | 92.85 µg/mL (≈ 282 µM) | 3.9 µg/mL (≈ 11.8 µM) |  |  |  |  |  |  |  |  | 
O=C(c1cccnc1)c1cc2c(-c3cccnc3)nn(-c3ccccc3)c2[nH]c1=O | 10.1 µg/mL (≈ 25.7 µM) | 36% | 38.64 µg/mL (≈ 98.2 µM) | 11 µg/mL (≈ 28 µM) | inactive | inactive | 12.5 mm | inactive | 11.5 mm | 10.5 mm |  |  | 
Cc1ccc(-c2cc3ncc4c(-c5cccnc5)nn(-c5ccccc5)c4n3n2)cc1 | 10.5 µg/mL (≈ 26.1 µM) | 39.6% | 53.76 µg/mL (≈ 134 µM) | 12.9 µg/mL (≈ 32.1 µM) |  |  |  |  |  |  |  |  | 
Cc1ccc(C(=O)c2cc3c(-c4cccnc4)nn(-c4ccccc4)c3[nH]c2=O)cc1 | 9.9 µg/mL (≈ 24.4 µM) | 38.9% | 54.76 µg/mL (≈ 135 µM) | 8.85 µg/mL (≈ 21.8 µM) | inactive | inactive | 17 mm |  | 12.5 mm | 17 mm |  |  | 10 mm
Clc1ccc(-c2cc3ncc4c(-c5cccnc5)nn(-c5ccccc5)c4n3n2)cc1 | 14.7 µg/mL (≈ 34.8 µM) | 29.4% | 80.5 µg/mL (≈ 190 µM) | 16.2 µg/mL (≈ 38.3 µM) |  |  |  |  |  |  |  |  | 

Reference: ChEMBL document CHEMBL2407089, “Microwave-assisted synthesis of some new pyrazolopyridines and their antioxidant, antitumor and antimicrobial activities” (Eur J Med Chem, 2013)
